SR-BI HDL uptake: inhibitors of mouse SR-BI mediated HDL lipid uptake | Q61009 | ldlA[mSR-BI] CHO cells, DiI-HDL uptake fluorescence, 3 h | inhibition, % at 12.5 µM | hit rate 0.96% among 320,000;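 active = mean replicate inhibition of at least 70% and a set share of replicates each scoring 70 or more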;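 also: 0% = median of neutral control wells and 100% = median of positive control wells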
SR-BI DiI-HDL act: activators of SR-BI mediated HDL lipid uptake; activation, % at 12.5 µM; AID 504775; CHO ldlA[mSR-BI] cells, DiI-HDL uptake fluorescence, 3 h; 100 = double the neutral-control signal; hit rate 0.096% among 320,000;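 active = mean replicate activation of at least 60% and every replicate at or above 60%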;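 also: 0% = median plate neutral-control signal and 100% = twice that signal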
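Material – SR-BI-overexpressing, LDLR-lacking CHO cells · Medium – BSA-supplemented, HEPES-buffered Ham's F12, pH 7.4 · Doses – single concentration · Times – compound with DiI-HDL co-incubation, 3 h at 37 °C · Measured by – bottom-read fluorescence, 550/595 nm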
GAA850 FXN act: activators of GAA850 frataxin (FXN) promoter; HEK293 lucGAA850 FXN promoter luciferase reporter, 24 h; percent of 10 µM SAHA response; AID 540364; activation, % at 6 µM; hit rate 0.56% among 360,000;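 active = activation above the average of all compounds screened plus 3 SD, cutoff fixed separately per campaign, cut at about 7.5% in these data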;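 also: 0% = DMSO wells and 100% = 10 µM SAHA wells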
AHR act: activates the human aryl hydrocarbon receptor. P35869. AHR-responsive luciferase reporter cells, luminescence. activation, % at 5 µM. hit rate 2.5% among 320,000. AID 2796; in the data active = activation above about 47%;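 also: 0% = vehicle wells and 100% = reference agonist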
Target sequence (P35869 whole entry, looked up): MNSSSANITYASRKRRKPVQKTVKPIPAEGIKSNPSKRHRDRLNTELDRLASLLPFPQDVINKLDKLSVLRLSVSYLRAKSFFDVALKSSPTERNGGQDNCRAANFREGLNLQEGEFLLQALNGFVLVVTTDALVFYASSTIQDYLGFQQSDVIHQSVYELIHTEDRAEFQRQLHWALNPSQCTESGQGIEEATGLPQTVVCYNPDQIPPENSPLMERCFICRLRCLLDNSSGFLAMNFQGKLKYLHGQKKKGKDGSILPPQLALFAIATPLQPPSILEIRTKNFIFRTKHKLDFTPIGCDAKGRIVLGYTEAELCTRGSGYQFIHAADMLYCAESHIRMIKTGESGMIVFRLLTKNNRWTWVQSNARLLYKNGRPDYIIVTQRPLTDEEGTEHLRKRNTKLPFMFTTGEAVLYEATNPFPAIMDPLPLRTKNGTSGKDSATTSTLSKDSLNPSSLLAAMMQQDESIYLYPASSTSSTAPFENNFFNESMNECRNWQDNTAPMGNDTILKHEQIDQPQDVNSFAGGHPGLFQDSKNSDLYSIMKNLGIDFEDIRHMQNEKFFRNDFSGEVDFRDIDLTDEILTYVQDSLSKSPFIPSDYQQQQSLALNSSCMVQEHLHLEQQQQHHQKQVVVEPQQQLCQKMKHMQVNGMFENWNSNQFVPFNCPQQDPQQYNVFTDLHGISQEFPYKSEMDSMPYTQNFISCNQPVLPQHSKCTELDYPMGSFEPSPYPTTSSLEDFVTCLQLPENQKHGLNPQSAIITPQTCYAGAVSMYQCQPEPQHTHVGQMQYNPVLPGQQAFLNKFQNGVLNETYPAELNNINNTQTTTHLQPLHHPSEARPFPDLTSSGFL
ABCB6 inh 2: inhibitors of human ABC transporter ABCB6. Q9NP58. K562-ABCB6 porphyrin accumulation, flow cytometry, 1 h; stronger effect = lower value. fluorescence ratio to DMSO, % at 10 µM. hit rate 0.19% among 360,000. AID 602162;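 active = fluorescence ratio to DMSO below 75%, the collection mean minus 3 SD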;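 also: signal is porphyrin accumulated inside mitochondria; 100% equals median channel fluorescence of DMSO control wells; lower ratio means ABCB6 inhibition with less porphyrin fluorescence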
HIF activator: HIF pathway transcriptional activation. U2OS HRE-luciferase reporter, luminescence; normalized: DMSO 0%, desferrioxamine 100%. activation, % at 7.5 µM (by protocol). hit rate 0.32% among 300,000;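 active = mean activation of at least 10% of the iron chelator positive control signal, with at least half of replicates also reaching 10%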
Numbers without * were called inactive; . = not tested or not shown. Most compounds without a hit are left out; they make up all but 3.9% or so of the library.

SMILES	SR-BI HDL uptake	SR-BI DiI-HDL act	GAA850 FXN act	AHR act	ABCB6 inh 2	HIF activator
O=C1CS/C(=N/N=C/c2c[nH]c3ccccc23)N1	.	.	3	78*	98	1
COc1ccc(-c2nc3c4ccccc4[nH]c(=O)n3n2)cc1	-2	2	0	112*	99	2
COc1cc2c(cc1NC(=S)NC(=O)/C=C/c1ccc(OC)c(OC)c1)oc1ccccc12	33	-33	1	.	101	.
COc1ccc(OC)c(Nc2nc(-c3ccncc3)nc3ccccc23)c1	48	-48	-2	.	102	-5
Cc1nc(Nc2ccccc2)c2oc3ccc(Cl)cc3c2n1	25	-25	6	51*	96	1
O=Cc1cn(-c2ccccc2)nc1-c1ccncc1	-1	1	-2	60*	102	3
COc1ccc(OC)c(S(=O)(=O)NCc2cc(-c3ccccc3)no2)c1	-23	23	0	51*	99	1
CC(C)(C)c1ccc(S(=O)(=O)n2c(CN3CCOCC3)nc3ccccc32)cc1	-20	20	2	8	100	0
Cc1ccc2c(SCC(=O)NCc3ccco3)nc(-c3ccc(F)cc3)nc2c1	50	-50	2	13	95	0
COc1cc(/C=N/Nc2nc3ccccc3[nH]c2=O)ccc1O	-28	28	2	25	102	0
CC1(C)CC(=O)C=C(c2cccc(Br)c2)C1	22	-22	1	0	98	.
Cc1ccc2c(c1)N(C(=O)c1ccco1)C(C)(C)c1ssc(=S)c1-2	94*	-94	-2	0	102	0
COc1ccc(-c2nc(NC(=O)c3[nH]c(C)c(C(C)=O)c3C)sc2C)cc1	76*	-76	-3	18	99	0
Cc1ccc(OCCCCn2ccnc2)c([N+](=O)[O-])c1	-32	32	0	61*	95	0
Cc1ccc(NC2CC(=O)N(c3cccc([N+](=O)[O-])c3)C2=O)cc1 (centres undefined)	83*	-83	0	1	95	0
O=C(NCc1nc2ccccc2[nH]1)c1ccco1	-11	11	2	-1	112	0
Cc1nc(N2CCC(C)CC2)c2c(C)c(C(=O)Nc3ccc4c(c3)OCCO4)sc2n1	69	-69	2	0	95	-1
Cc1cc(C)cc(NC(=O)Nc2ccc3ccccc3n2)c1	-18	18	0	56*	96	0
C=CCOc1ccc(/C=N/NC(=O)c2cc3c(OC)cc(OC)cc3[nH]2)cc1	45	-45	1	68*	99	-1
COc1cccc(C(=O)NC(=O)Nc2cc(C)[nH]n2)c1	.	.	6	51*	98	3
CCc1sc(C(=O)Nc2ccc3c(c2)OCO3)cc1C	54	-54	7	10	94	.
CCCC(=O)Nc1cc(-c2nnc(OC)c3ccccc23)ccc1N1CCCCC1	.	.	.	1	.	0
Cc1ccccc1N1CC(=O)Nc2c(oc3nc(-c4ccccc4)cc(C)c23)C1=O	-8	8	0	-3	97	0
Cc1ccc(Sc2cnn(-c3ccccc3)c(=O)c2Cl)cc1	19	-19	0	61*	98	0
Cc1ccc(NC(=O)c2nnn(CC(=O)Nc3ccccc3)c2N)cc1C	23	-23	0	48*	101	0
c1ccc(-c2nnc(-c3ccccc3)o2)cc1	-20	20	7	59*	93	2
COC(=O)Nc1sc2c(c1C(=O)NCc1ccco1)CCCC2	24	-24	1	2	101	0
CCN(C(=O)COC(=O)c1cc(C)oc1C)c1c(N)n(Cc2ccccc2)c(=O)[nH]c1=O	-1	1	1	1	102	.
COc1ccc(N(CC(=O)Nc2ccc3c(c2)OCO3)S(=O)(=O)c2c(C)nn(C)c2C)cc1	-2	2	-1	59*	94	0
CSCCC(NC(=O)c1ccc(Cl)cc1Cl)C(=O)N1CCN(C(=O)c2ccccc2)CC1 (centres undefined)	78*	-78	1	.	99	.

Bioassay records from PubChem.
